Converted amounts (≈) assume the structure as drawn. The source made the active and inactive calls. The rule behind the calls is not given here. Where a SMILES comes first, the peptide text is derived from it. [ ]: non-standard residue; d: D form. The star is where a group is joined. Myristoyl = CCCCCCCCCCCCCC(=O)*; 3Abz = Nc1cccc(C(=O)O)c1; Orn = NCCC[CH](N)C(=O)O
Legend:
[1] = system: Aspergillus fumigatus; experiment: Antifungal activity against fluconazole-resistant Aspergillus fumigatus IGMC/LM1/0336 after 24 hrs by M27-A method; format: functional; details: IGMC/LM1/0336, 24 h
Outline: (§1)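 Fungi at 2.5×10^3 cfu/mL in RPMI 1640 (L-glutamine, no glucose or NaHCO3, pH 7.0 with 0.165 M MOPS). Mixed 1:1 with serial 2-fold dilutions in water, incubated at 37 °C with shaking, 24 h for A. fumigatus and 48–72 h for C. albicans. Growth read by absorbance at 600 nm. MIC taken as the lowest concentration with no growth.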

[2] = system: Staphylococcus aureus; experiment: Bactericidal activity against Staphylococcus aureus MTCC 3160 at 4 to 8 times MIC by time-kill assay; format: functional, organism-based
Outline: (§2)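 Time-kill: mid-log cells (2×10^5 CFU/mL) in MHB, untreated or exposed at 1, 2, 4 and 8×MIC at 37 °C. Aliquots taken at 0, 15, 30, 60, 120 and 240 min, serially 10-fold diluted, plated on Mueller-Hinton agar for 18 h at 37 °C. Log CFU/mL plotted against time versus untreated control; two independent experiments in triplicate.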

[3] = system: Aspergillus niger; experiment: Antifungal activity against Aspergillus niger ATCC 64028 after 24 hrs by M27-A method; format: functional; details: ATCC 64028, 24 h
Outline: (§3)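 Fungi at 2.5×10^3 cfu/mL in RPMI 1640 (L-glutamine, no glucose or NaHCO3, buffered pH 7.0 with 0.165 M MOPS), mixed 1:1 with serial 2-fold aqueous dilutions. Incubated at 37 °C with shaking, 24 h for Aspergillus, 48-72 h for Candida and Cryptococcus; A600 read. MIC taken as lowest concentration with no growth.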

[4] = Membrane permeabilization activity assessed as release of calcein from PC/PE/PI/ergosterol liposomes at 20 ug/ml after 5 mins by spectrofluorimetry; format: ADME
Outline: (§4)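 Calcein-loaded LUVs, PE/PG (bacterial mimic) or PC/PE/PI/ergosterol (fungal mimic), exposed to 1-20 μg/mL for 5 min before fluorescence reading. Triton X-100 in Tris-HCl/NaCl/EDTA buffer sets 100% leakage; % leakage = 100(F−F0)/(Ft−F0). Run in triplicate, two independent experiments, mean ± SD.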

[5] = system: Escherichia coli; experiment: Binding affinity to Escherichia coli plasmid DNA at 12 ug/ml after 1 hr by gel retardation assay
Outline: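 Gel retardation: 100 ng plasmid DNA from E. coli PGI/DML02292 mixed with varying peptide amounts in binding buffer (10 mM Tris-HCl pH 8.0, 5% glycerol, 1 mM EDTA, 1 mM DTT, 20 mM KCl, 50 μg/mL BSA). Held 1 h at room temperature, then run on 1% agarose in 0.5× TBE. Polymyxin B as standard.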

[6] = Therapeutic index, ratio of HC50 for human RBCs to MIC for Staphylococcus aureus MTCC 3160; details: red blood cells (RBCs), read-out: TI
[7] = system: Staphylococcus aureus; experiment: Antibacterial activity against methicillin-resistant Staphylococcus aureus PGI/ DML03149 clinical isolate after 18 hrs by micro dilution broth assay; format: functional; details: PGI/ DML03149, 18 h
[8] = system: Escherichia coli; experiment: Bactericidal activity against Escherichia coli MTCC 0723 assessed as log reduction in bacterial growth at 4 to 8 times MIC up to 30 mins by time-kill assay relative to control; format: functional; outline: as §2
[9] = Membrane permeabilization activity assessed as release of calcein from PC/PE/PI/ergosterol liposomes at 4 ug/ml after 5 mins by spectrofluorimetry; format: ADME; outline: as §4
[10] = Stability in human plasma after 4 days by analytical RP-HPLC; format: ADME, cell-free; details: read-out: Stability
Outline: (§5)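 Heparinized fresh human plasma (1 mL) plus 50 μL of a […] aqueous stock, incubated at 37 °C. At intervals, 100 μL aliquots precipitated with 200 μL 95% ethanol, held 15 min at 4 °C, spun at 18,000 g for 2 min. Supernatant analysed by C18 RP-HPLC.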

[11] = system: Staphylococcus aureus; experiment: Bactericidal activity against Staphylococcus aureus MTCC 3160 assessed as log reduction in bacterial growth at 4 to 8 times MIC up to 30 mins by time-kill assay relative to control; format: functional; outline: as §2
[12] = system: Plasma; experiment: Stability in human plasma after 24 hrs by analytical RP-HPLC; format: ADME, cell-free; outline: as §5
[13] = Membrane permeabilization activity assessed as release of calcein from PE/PG liposomes at 4 ug/ml after 5 mins by spectrofluorimetry; format: ADME; outline: as §4
[14] = system: Staphylococcus aureus; experiment: Growth inhibition of Staphylococcus aureus MTCC 3160 at 2 times MIC by time-kill assay; format: functional, organism-based; outline: as §2
[15] = system: Candida albicans; experiment: Antifungal activity against fluconazole-resistant Candida albicans PGI/ DML0109 clinical isolate after 48 to 72 hrs by M27-A method; format: functional; outline: as §1
[16] = system: Staphylococcus aureus; experiment: Antibacterial activity against Staphylococcus aureus MTCC 3160 after 18 hrs by micro dilution broth assay; format: functional; details: MTCC 3160, 18 h
Outline: (§6)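 Broth microdilution (modified CLSI): mid-log inoculum at 10^5 CFU/mL in Mueller-Hinton broth; serial 2-fold dilutions of sample in 0.001% acetic acid with 0.2% BSA added. Incubated overnight at 37 °C with agitation; A600 read at 18 h. Drug-free culture and uninoculated broth as controls; triplicate.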

[17] = system: Escherichia coli; experiment: Membrane disruption effect in Escherichia coli MTCC 0723 assessed as surface blebs and aggregation at 4 times MIC by scanning electron microscopy; format: functional, organism-based
Outline: (§7)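 SEM: E. coli and S. aureus at 1×10^6 CFU/mL in 10 mM PBS pH 7.4 with 100 mM NaCl, exposed at 4×MIC at 37 °C. […] After 30 min, cells fixed in 4% glutaraldehyde/0.2 M cacodylate for 3 h at 4 °C, ethanol-dehydrated, HMDS-dried, gold-coated (~20 nm).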

[18] = system: Bacillus subtilis; experiment: Antibacterial activity against Bacillus subtilis MTCC 2763 after 18 hrs by micro dilution broth assay; format: functional; details: MTCC 2763, 18 h; outline: as §6
[19] = system: Cryptococcus neoformans; experiment: Antifungal activity against Cryptococcus neoformans ATCC 2344 after 48 to 72 hrs by M27-A method; format: functional; outline: as §3
[20] = system: Staphylococcus aureus; experiment: Membrane disruption effect in Staphylococcus aureus MTCC 3160 assessed as surface blebs and aggregation at 4 times MIC by scanning electron microscopy; format: functional, organism-based; outline: as §7
[21] = system: Escherichia coli; experiment: Bactericidal activity against Escherichia coli MTCC 0723 at 4 to 8 times MIC by time-kill assay; format: functional, organism-based; outline: as §2
[22] = system: Escherichia coli; experiment: Growth inhibition of Escherichia coli MTCC 0723 at 2 times MIC by time-kill assay; format: functional, organism-based; outline: as §2
[23] = system: Pseudomonas aeruginosa; experiment: Antibacterial activity against Pseudomonas aeruginosa MTCC 2295 after 18 hrs by micro dilution broth assay; format: functional; details: MTCC 2295, 18 h; outline: as §6
[24] = system: Staphylococcus aureus; experiment: Antibacterial activity against methicillin-resistant Staphylococcus aureus PGI/ DML03149 clinical isolate after 16 days by serial passage resistance development assay; format: functional, organism-based
Outline: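 MRSA clinical isolate serially passaged for 16 days. Each day MICs were set up in microtiter wells over doubling-dilution concentrations, 18 h incubation. Cells from triplicate wells at the concentration still permitting visible growth were diluted to about 2×10^5 CFU/mL to seed the next exposure. MIC was tracked across passages.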

[25] = system: Aspergillus fumigatus; experiment: Antifungal activity against Aspergillus fumigatus ATCC 42203 after 24 hrs by M27-A method; format: functional; details: ATCC 42203, 24 h; outline: as §3
[26] = Proteolytic stability assessed as alpha-chymotrypsin (unknown origin)-mediated degradation after 4 days by analytical RP-HPLC; format: ADME, Homo sapiens; details: 96 h
Outline: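 Peptide (1 mg/mL sample solution) and enzyme solution (1 mg per 50 mL) in 0.1 M NH4HCO3 pH 8.2, combined with buffer and incubated at 37 °C. Aliquots taken over time, quenched with 10% formic acid. Remaining peptide quantified by C18 RP-HPLC with a water/acetonitrile gradient (0.05% TFA); enzyme-free control run alongside.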

[27] = system: Candida albicans; experiment: Antifungal activity against Candida albicans ATCC 24433 after 48 to 72 hrs by M27-A method; format: functional; outline: as §3
[28] = Membrane permeabilization activity assessed as release of calcein from PE/PG liposomes at 20 ug/ml after 5 mins by spectrofluorimetry; format: ADME; outline: as §4
[29] = system: Escherichia coli; experiment: Antibacterial activity against Escherichia coli MTCC 0723 after 18 hrs by micro dilution broth assay; format: functional; details: MTCC 0723, 18 h; outline: as §6
[30] = Hemolytic activity in human RBCs; format: ADME, cell-based, Erythrocyte; details: red blood cells (RBCs)
Outline: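 Washed fresh human erythrocytes, 4% (v/v) in PBS (35 mM phosphate, 150 mM NaCl, pH 7.2), mixed 1:1 with 2-fold dilutions in PBS. Incubated 1 h at 37 °C without agitation, then centrifuged at 1000 g for 5 min. Supernatant hemoglobin read at 440 nm; % hemolysis = 100(A−A0)/(At−A0).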

[31] = system: Escherichia coli; experiment: Antibacterial activity against imipenem-resistant Escherichia coli PGI/ DML02292 clinical isolate after 18 hrs by micro dilution broth assay; format: functional; details: PGI/ DML02292, 18 h
[32] = Therapeutic index, ratio of HC50 for human RBCs to MIC for Escherichia coli MTCC 0723; details: red blood cells (RBCs), read-out: TI

## CCCCCCCCCCCCCC(=O)Nc1cccc(C(=O)NC(CCCN)C(=O)NC(CCCN)C(=O)NC(CCCN)C(=O)NC(CCCN)C(N)=O)c1 (configuration not stated) ({Myristoyl-3Abz}-[Orn][Orn][Orn][Orn]-NH2; configuration not given here)
[1]
  MIC: 4 µg/mL (≈ 4.98 µM)
[2]
  Activity: Active
[3]
  MIC: 3 µg/mL (≈ 3.74 µM)
[4]
  Activity: 77%
[5]
  Activity: inactive
[6]
  selectivity ratio: 333
[7]
  MIC: 2 µg/mL (≈ 2.49 µM)
[8]
  FC: 5
[9]
  Activity: 29%
[10]
  remaining at 96 h: 76%
[11]
  FC: 5
[12]
  Stability: Stable
[13]
  Activity: 58%
[14]
  growth inhibition (GI): Active
[15]
  MIC: 4 µg/mL (≈ 4.98 µM)
[16]
  MIC: 1.5 µg/mL (≈ 1.87 µM)
[17]
  Activity: Active
[18]
  MIC: 10 µg/mL (≈ 12.5 µM)
[19]
  MIC: 6.25 µg/mL (≈ 7.78 µM)
[20]
  Activity: Active
[21]
  Activity: Active
[22]
  growth inhibition (GI): Active
[23]
  MIC: 2 µg/mL (≈ 2.49 µM)
[24]
  Activity: Active
[25]
  MIC: 2.25 µg/mL (≈ 2.8 µM)
[26]
  Stability: Stable
[27]
  MIC: 3.1 µg/mL (≈ 3.86 µM)
[28]
  Activity: 93%
[29]
  MIC: 1.25 µg/mL (≈ 1.56 µM)
[30]
  HC50: 500 µg/mL
[31]
  MIC: 3.1 µg/mL (≈ 3.86 µM)
[32]
  selectivity ratio: 400

From ChEMBL document CHEMBL3351820, “Development of novel membrane active lipidated peptidomimetics active against drug resistant clinical isolates” (Bioorg Med Chem, 2014)
